{"source": "ChEMBL document CHEMBL1156418", "about": "“Identification and phenotypic characterization of a beta-lactam-dependent, methicillin-resistant Staphylococcus aureus strain” (2007)", "key": {"Staphylococcus aureus [1]": {"test_system": "Staphylococcus aureus", "test": "Antibacterial activity against methicillin-resistant Staphylococcus aureus 2884", "format": "functional"}, "Staphylococcus aureus [2]": {"test_system": "Staphylococcus aureus", "test": "Antibacterial activity against methicillin-resistant Staphylococcus aureus 2884 isolate at 5 ug by disc diffusion method", "format": "functional", "settings": "read-out: IZ", "how_it_was_run": "(§1)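 Disk diffusion on 100-mm Mueller-Hinton agar plates inoculated with a 0.5 McFarland suspension. Disks: oxacillin 5 μg, cefoxitin 30 μg, ceftobiprole 30 μg, amoxicillin-clavulanic acid 20/10 μg, ofloxacin 5 μg, imipenem 10 μg. Inhibition zone diameters were read per CLSI and CASFM guidelines.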"}, "Staphylococcus aureus [3]": {"test_system": "Staphylococcus aureus", "test": "Antibacterial activity against methicillin-resistant Staphylococcus aureus 2884 isolate by disc diffusion method", "format": "functional", "how_it_was_run": "as §1"}, "Staphylococcus aureus [4]": {"test_system": "Staphylococcus aureus", "test": "Antibacterial activity against oxacillin-dependent methicillin-resistant Staphylococcus aureus 2884D isolate at 5 ug by disc diffusion method", "format": "functional, organism-based", "how_it_was_run": "as §1"}, "Staphylococcus aureus [5]": {"test_system": "Staphylococcus aureus", "test": "Antibacterial activity against methicillin-resistant Staphylococcus aureus 2884 isolate at 30 ug by disc diffusion method", "format": "functional, organism-based", "how_it_was_run": "as §1"}, "Staphylococcus aureus [6]": {"test_system": "Staphylococcus aureus", "test": "Antibacterial activity against oxacillin-dependent methicillin-resistant Staphylococcus aureus 2884D isolate", "format": "functional"}, "Staphylococcus aureus [7]": {"test_system": "Staphylococcus aureus", "test": "Antibacterial activity against oxacillin-dependent methicillin-resistant Staphylococcus aureus 2884D isolate assessed as decrease in log bacterial count at >= 256 ug/ml", "format": "functional"}, "Staphylococcus aureus [8]": {"test_system": "Staphylococcus aureus", "test": "Antibacterial activity against methicillin-resistant Staphylococcus aureus 2884 isolate assessed as decrease in log bacterial count at 1 ug/ml", "format": "functional"}, "Staphylococcus aureus [9]": {"test_system": "Staphylococcus aureus", "test": "Effect on blaZ gene expression in oxacillin-dependent methicillin-resistant Staphylococcus aureus 2884D isolate at 0.5 ug/ml by RT-PCR", "format": "functional, organism-based", "how_it_was_run": "(§2)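 TaqMan real-time RT-PCR on RNA from exponential-phase cells grown with or without 0.5 μg/ml oxacillin; the dependent strain was also grown on blood agar without oxacillin. Each reaction used 25 ng total RNA, 500 nM primers and 100 nM probe. Cycling: 48°C 30 min, 95°C 10 min, then 40 × (95°C 15 s, 60°C 1 min). Quantified by C_T against a standard curve, expressed relative to 16S; triplicate runs.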"}, "Staphylococcus aureus [10]": {"test_system": "Staphylococcus aureus", "test": "Effect on blaZ gene expression in oxacillin-dependent methicillin-resistant Staphylococcus aureus 2884D isolate at 0.5 ug/ml in presence of blood agar by RT-PCR", "format": "functional, organism-based", "how_it_was_run": "as §2"}, "Staphylococcus aureus [11]": {"test_system": "Staphylococcus aureus", "test": "Induction of blaR1 gene expression in methicillin-resistant Staphylococcus aureus 2884 isolate by RT-PCR", "format": "functional, organism-based", "how_it_was_run": "as §2"}, "Staphylococcus aureus [12]": {"test_system": "Staphylococcus aureus", "test": "Induction of blaI mRNA expression in methicillin-resistant Staphylococcus aureus 2884 isolate by RT-PCR", "format": "functional, organism-based", "how_it_was_run": "as §2"}, "Staphylococcus aureus [13]": {"test_system": "Staphylococcus aureus", "test": "Induction of blaI mRNA expression in oxacillin-dependent methicillin-resistant Staphylococcus aureus 2884D isolate by RT-PCR", "format": "functional, organism-based", "how_it_was_run": "as §2"}, "Staphylococcus aureus [14]": {"test_system": "Staphylococcus aureus", "test": "Decrease in PBP2 gene expression in oxacillin-dependent methicillin-resistant Staphylococcus aureus 2884D isolate by RT-PCR", "format": "functional, organism-based", "how_it_was_run": "as §2"}, "Staphylococcus aureus [15]": {"test_system": "Staphylococcus aureus", "test": "Effect on vraSR gene expression in oxacillin-dependent methicillin-resistant Staphylococcus aureus 2884D isolate in presence of blood agar by RT-PCR", "format": "functional, organism-based", "how_it_was_run": "as §2"}, "Staphylococcus aureus [16]": {"test_system": "Staphylococcus aureus", "test": "Induction of blaR1 gene expression in oxacillin-dependent methicillin-resistant Staphylococcus aureus 2884D isolate by RT-PCR", "format": "functional, organism-based", "how_it_was_run": "as §2"}}, "note": "Active and inactive are the calls of the source. No cut-off for these calls is given here."}
{"smiles": "CO[C@@]1(NC(=O)Cc2cccs2)C(=O)N2C(C(=O)O)=C(COC(N)=O)CS[C@@H]21", "note": "(single isomer, unassigned) [CEFOXITIN]", "values": [{"measurement": "MIC", "setting": "Staphylococcus aureus [1]", "value": 32, "unit": "µg/mL"}, {"measurement": "zone of inhibition at 5 µg/disc", "setting": "Staphylococcus aureus [2]", "value": 13, "unit": "mm"}]}
{"smiles": "Nc1nc(/C(=N/O)C(=O)N[C@@H]2C(=O)N3C(C(=O)O)=C(/C=C4\\CCN([C@@H]5CCNC5)C4=O)CS[C@H]23)ns1", "note": "[CEFTOBIPROLE]", "values": [{"measurement": "MIC", "setting": "Staphylococcus aureus [1]", "value": 2, "unit": "µg/mL"}, {"measurement": "inhibition zone (IZ)", "setting": "Staphylococcus aureus [3]", "value": 34, "unit": "mm"}]}
{"smiles": "C[C@@H](O)[C@H]1C(=O)N2C(C(=O)O)=C(SCCNC=N)C[C@H]12", "note": "[IMIPENEM ANHYDROUS]", "values": [{"measurement": "MIC", "setting": "Staphylococcus aureus [1]", "value": 8, "unit": "µg/mL"}]}
{"smiles": "CC1COc2c(N3CCN(C)CC3)c(F)cc3c(=O)c(C(=O)O)cn1c23", "note": "(stereo unspecified) [OFLOXACIN]", "values": [{"measurement": "Activity", "setting": "Staphylococcus aureus [4]", "value": "inactive"}, {"measurement": "zone of inhibition at 5 µg/disc", "setting": "Staphylococcus aureus [2]", "value": 15, "unit": "mm"}, {"measurement": "Activity", "setting": "Staphylococcus aureus [5]", "value": "inactive"}]}
{"smiles": "Cc1onc(-c2ccccc2)c1C(=O)N[C@@H]1C(=O)N2[C@@H]1SC(C)(C)[C@@H]2C(=O)O", "note": "[OXACILLIN]", "values": [{"measurement": "MIC", "setting": "Staphylococcus aureus [1]", "value": 64, "unit": "µg/mL"}, {"measurement": "MIC", "setting": "Staphylococcus aureus [6]", "value": "≥ 256", "unit": "µg/mL"}, {"measurement": "CFU/ml", "setting": "Staphylococcus aureus [7]", "value": 3}, {"measurement": "CFU/ml", "setting": "Staphylococcus aureus [8]", "value": 4}, {"measurement": "zone of inhibition at 5 µg/disc", "setting": "Staphylococcus aureus [2]", "value": 15, "unit": "mm"}, {"measurement": "Activity", "setting": "Staphylococcus aureus [9]", "value": "inactive"}, {"measurement": "Activity", "setting": "Staphylococcus aureus [10]", "value": "inactive"}, {"measurement": "Activity", "setting": "Staphylococcus aureus [11]", "value": "inactive"}, {"measurement": "Activity", "setting": "Staphylococcus aureus [12]", "value": "Active"}, {"measurement": "Activity", "setting": "Staphylococcus aureus [13]", "value": "inactive"}, {"measurement": "Activity", "setting": "Staphylococcus aureus [14]", "value": "Active"}, {"measurement": "Activity", "setting": "Staphylococcus aureus [15]", "value": "inactive"}, {"measurement": "Activity", "setting": "Staphylococcus aureus [16]", "value": "Active"}]}
